What is called inhibition is the relative decrease from the control value, in per cent. By IC50 is commonly meant the concentration needed to halve the response being measured.

The text below walks through data of ChEMBL document CHEMBL4610063, “Mangiferin: A promising natural xanthone from Mangifera indica for the control of acyclovir - resistant herpes simplex virus 1 infection” (Bioorg Med Chem, 2020).

Values after ≈ are worked out from the molar mass of the structure shown. Active and inactive are the calls of the source. The rule behind the calls is not given here.

Data set [1] concerns Human alphaherpesvirus 1. Nature of the data set: Antiviral activity against ACV-resistant Herpes simplex virus 1 AR-29 infected in African green monkey Vero cells assessed as inhibition of viral infection at 3.12 ug/ml measured after 72 hrs by crystal violet staining based plaque reduction assay relative to control. Format: functional. To be noted: Human alphaherpesvirus 1, AR-29, Vero. The essentials: (§1)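 Plaque reduction in Vero cells. Mangiferin at 3.12, 6.25, 12.5 or 25 μg/mL is added at infection (0 h) with HSV-1 (10^5 PFU/mL). Agarose overlay with 25 mM MgCl2, 72 h at 37 °C/5% CO2, 20% formaldehyde fix, 0.5% crystal violet stain. %VI is taken against virus control. IC50 comes from linear regression of inhibition curves. Triplicate independent experiments.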
A general note: In a plaque reduction assay, fewer plaques than in the control indicate reduced infectivity or spread.

Data set [2] deals with Human alphaherpesvirus 1. Nature of the data set: Antiviral activity against ACV-resistant Herpes simplex virus 1 AR-29 infected in African green monkey Vero cells assessed as inhibition of viral infection at 6.25 ug/ml measured after 72 hrs by crystal violet staining based plaque reduction assay relative to control. The format is functional. As to conditions: Human alphaherpesvirus 1, AR-29, Vero. Put shortly: as §1

For data set [3], the system named is Human alphaherpesvirus 1. Nature of the data set: Antiviral activity against ACV-resistant Herpes simplex virus 1 AR-29 infected in African green monkey Vero cells assessed as inhibition of viral infection at 25 ug/ml measured after 72 hrs by crystal violet staining based plaque reduction assay relative to control. To be noted: Human alphaherpesvirus 1, AR-29, Vero. The format is functional. Put shortly: as §1

Data set [4] concerns Human alphaherpesvirus 1. Nature of the data set: Antiviral activity against ACV-sensitive Herpes simplex virus 1 KOS infected in African green monkey Vero cells assessed as inhibition of viral infection at 3.12 ug/ml measured after 72 hrs by crystal violet staining based plaque reduction assay relative to control. The format is functional. To be noted: Human alphaherpesvirus 1, strain KOS. Put shortly: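 Vero monolayers infected with HSV-1 KOS (10^5 PFU/mL) with mangiferin (3.12, 6.25, 12.5, 25 μg/mL) added at infection (0 h). Overlay of nutrient agarose with 25 mM MgCl2; plaques counted after 72 h at 37 °C, 5% CO2, fixed in 20% formaldehyde/PBS and stained with 0.5% crystal violet. %VI versus virus control; triplicate experiments.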

Data set [5] has as its system Human alphaherpesvirus 1. Nature of the data set: Antiviral activity against ACV-resistant Herpes simplex virus 1 AR-29 infected in African green monkey Vero cells assessed as inhibition of viral infection measured after 72 hrs by crystal violet staining based plaque reduction assay. The format is functional, organism-based. As to conditions: Human alphaherpesvirus 1, AR-29, Vero. Put shortly: as §1

Data set [6] is described as follows: Selectivity index, ratio of CC50 for African green monkey Vero cells to IC50 for Herpes simplex virus 1 KOS infected in African green monkey Vero cells. The format is toxicity. To be noted: read-out: Ratio CC50/IC50. Put shortly: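 SI = CC50 (Vero, MTT, 72 h) / IC50 from plaque reduction with mangiferin added at infection (0 h) against HSV-1 AR-29 or KOS; IC50 by linear regression of viral inhibition curves.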

For data set [7], the system named is Human alphaherpesvirus 1. Kind of data set: Antiviral activity against ACV-sensitive Herpes simplex virus 1 KOS infected in female Balb/c mouse assessed as reduction in ulcerated lesion at 0.7% w/w applied topically 5 times a day at 3 hrs interval for 10 days measured on day 2 to day 7 post infection. To be noted: strain KOS. Format: functional, organism-based. The essentials:
(§2)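 Balb/c mice (5 weeks, 22–27 g; six per group, sexes tested separately) had the right mid-flank depilated under i.p. anaesthesia and needle-scarified 24 h later. They were inoculated with 70 μL HSV-1 KOS (10^5 PFU/mL). From 4 h post-infection, O/W emulsion with 0.7% w/w mangiferin or ACV cream (50 mg/g) was applied topically 5 times daily for 10 days. Lesions were scored daily.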

Data set [8] concerns Human alphaherpesvirus 1. Nature of the data set: Antiviral activity against ACV-sensitive Herpes simplex virus 1 KOS infected in male Balb/c mouse assessed as reduction in vesicles at 0.7% w/w applied topically 5 times a day at 3 hrs interval for 10 days measured on day 2 post infection. The format is functional, organism-based. As to conditions: strain KOS. Put shortly: as §2

Data set [9] relates to Human alphaherpesvirus 1. Kind of data set: Virucidal activity against ACV-sensitive Herpes simplex virus 1 KOS infected in African green monkey Vero cells assessed as inhibition of viral inhibition at 25 ug/mL measured after 1 hr by plaque reduction assay relative to control. The format is functional. To be noted: Human alphaherpesvirus 1, strain KOS. Put shortly: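 HSV-1 KOS suspension incubated with mangiferin (3.12–25 μg/mL) 1 h at 37 °C, then put on Vero cells for plaque reduction: agarose overlay with MgCl2, 72 h, crystal violet staining. %VI against virus control; triplicate independent experiments.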

Data set [10] deals with Human alphaherpesvirus 1. Nature of the data set: Antiviral activity against ACV-resistant Herpes simplex virus 1 AR-29 infected in African green monkey Vero cells assessed as inhibition of viral adsorption at 12.5 ug/mL preincubated for 30 mins and measured after 1 hr by plaque reduction assay relative to control. The format is functional. As to conditions: Human alphaherpesvirus 1, AR-29, Vero. The essentials: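 Vero cells pre-chilled 30 min at 4 °C, then given mangiferin (3.12–25 μg/mL) together with HSV-1 AR-29 (10^5 PFU/mL) for 1 h adsorption at 4 °C. Plaque reduction assay follows: nutrient agarose overlay with 25 mM MgCl2, 72 h at 37 °C/5% CO2, formaldehyde fixation, crystal violet stain. %VI = [1 − PFU treated/PFU virus control] × 100.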

The subject of data set [11] is Human alphaherpesvirus 1. Kind of data set: Antiviral activity against ACV-resistant Herpes simplex virus 1 AR-29 infected in male Balb/c mouse assessed as reduction in zosteriform lesion at 0.7% w/w applied topically 5 times a day at 3 hrs interval for 10 days measured on day 5 post infection. The format is functional, organism-based. Put shortly: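 Balb/c mice, 5 weeks old, six per group. Right mid-flank depilated under i.p. anaesthesia, needle-scarified 24 h later and inoculated with 70 μL HSV-1 AR-29 (10^5 PFU/mL). Topical 0.7% w/w O/W emulsion or ACV cream (50 mg/g) starts 4 h post-infection, 5 times daily for 10 days. Lesions are scored daily.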

Data set [12] in a line: Toxicity in Balb/c mouse infected with ACV-sensitive Herpes simplex virus 1 KOS assessed as effect on body weight at 0.7% w/w applied topically 5 times a day at 3 hrs interval for 10 days measured on day 10 post infection. As to conditions: in vivo, topical_or_ocular.
Data set [13] in a line: Toxicity in Balb/c mouse infected with ACV-resistant Herpes simplex virus 1 AR-29 assessed as effect on body weight at 0.7% w/w applied topically 5 times a day at 3 hrs interval for 10 days measured on day 10 post infection. As to conditions: in vivo, topical_or_ocular.
The nature of data set [14]: Toxicity in Balb/c mouse infected with ACV-sensitive Herpes simplex virus 1 KOS assessed as death at 0.7% w/w applied topically 5 times a day at 3 hrs interval for 10 days measured on day 10 post infection. To be noted: in vivo, topical_or_ocular.
Data set [15] has as its system Human alphaherpesvirus 1. Kind of data set: Antiviral activity against ACV-resistant Herpes simplex virus 1 AR-29 infected in male Balb/c mouse assessed as change in dermis thickness at 0.7% w/w applied topically 5 times a day at 3 hrs interval for 10 days measured on day 10 post infection by H and E staining based histological analysis. The format is functional, organism-based.

Data set [16] relates to Human alphaherpesvirus 1. Nature of the data set: Antiviral activity against ACV-sensitive Herpes simplex virus 1 KOS infected in male Balb/c mouse assessed as change in dermis thickness at 0.7% w/w applied topically 5 times a day at 3 hrs interval for 10 days measured on day 10 post infection by H and E staining based histological analysis. As to conditions: strain KOS.
The subject of data set [17] is Human alphaherpesvirus 1. Kind of data set: Antiviral activity against ACV-sensitive Herpes simplex virus 1 KOS infected in male Balb/c mouse assessed as change in epidermis thickness at 0.7% w/w applied topically 5 times a day at 3 hrs interval for 10 days measured on day 10 post infection by H and E staining based histological analysis. As to conditions: strain KOS.

As for `O=c1c2cc(O)c(O)cc2oc2cc(O)c([C@@H]3O[C@H](CO)[C@@H](O)[C@H](O)[C@H]3O)c(O)c12` [MANGIFERIN], the inhibition at 3.12 µg/mL in the data set with Human alphaherpesvirus 1 [1] worked out at 57.6%; with Human alphaherpesvirus 1 [4], 37.5%. Besides, the inhibition at 6.25 µg/mL in the data set on Human alphaherpesvirus 1 [2] was determined as 94.4%. The inhibition at 25 µg/mL in the data set on Human alphaherpesvirus 1 [3] was 100%; in the data set with Human alphaherpesvirus 1 [9], 74.8%. For the same compound, the IC50 with Human alphaherpesvirus 1 [5] is 2.9 µg/mL (≈ 6.87 µM). Further, in data set [6], the selectivity ratio is greater than 143. The result in the data set on Human alphaherpesvirus 1 [7], in the data set with Human alphaherpesvirus 1 [8], in the data set with Human alphaherpesvirus 1 [15], with Human alphaherpesvirus 1 [16] and in the data set with Human alphaherpesvirus 1 [17] was inactive. The inhibition at 12.5 µg/mL with Human alphaherpesvirus 1 [10] amounted to 71.3%. The outcome in the data set with Human alphaherpesvirus 1 [11] was Active. The Activity entry in [12], in data set [13] and in data set [14] was “Non-Toxic” in each case.
